In ChEMBL document CHEMBL1932980, “Structure-activity relationships of 2-amino-3-aroyl-4-[(4-arylpiperazin-1-yl)methyl]thiophenes. Part 2: Probing the influence of diverse substituents at the phenyl of the arylpiperazine moiety on allosteric enhancer activity at the A₁ adenosine receptor” (Bioorg Med Chem, 2012):

Key:
[1] = molecular target: T1, Adenosine receptor A1 (Homo sapiens) (UniProt P30542); test: Binding affinity to recombinant human A1 adenosine receptor allosteric site expressed in CHO cells assessed as potentiation of CCPA-induced [3H]DPCPX displacement at 10 uM after 90 mins relative to control; type: cell-based
T1 sequence (whole entry): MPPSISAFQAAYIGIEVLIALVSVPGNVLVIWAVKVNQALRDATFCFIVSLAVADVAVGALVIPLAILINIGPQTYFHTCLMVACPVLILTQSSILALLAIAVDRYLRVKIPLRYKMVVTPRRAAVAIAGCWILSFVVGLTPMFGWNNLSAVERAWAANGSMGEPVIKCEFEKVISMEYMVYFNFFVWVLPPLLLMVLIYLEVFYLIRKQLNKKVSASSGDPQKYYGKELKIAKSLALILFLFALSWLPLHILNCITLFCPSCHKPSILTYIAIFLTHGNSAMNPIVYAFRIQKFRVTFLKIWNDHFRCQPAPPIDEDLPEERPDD
Outline: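 Competition of CCPA (0.01 nM–1 µM) against 1 nM [3H]DPCPX on hA1CHO membranes, run in triplicate, 90 min at 25 °C, in 50 mM Tris–HCl pH 7.4, with or without test compound at 10 µM. Nonspecific binding taken with 1 µM DPCPX. Ki by Cheng–Prusoff. Shift = Ki(CCPA)/Ki(CCPA + 10 µM compound).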

[2] = molecular target: T1, Adenosine receptor A1 (Homo sapiens); test: Binding affinity to recombinant human A1 adenosine receptor allosteric site expressed in CHO cells assessed as [3H]DPCPX Bmax shift at 10 uM after 90 mins relative to control; type: cell-based
Outline: (§1)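 Saturation binding of [3H]DPCPX (0.05–20 nM) to hA1CHO membranes, run in triplicate, 90 min at 25 °C, in 50 mM Tris–HCl pH 7.4, with or without test compound at final 10 µM. Nonspecific binding taken with 1 µM DPCPX. KD and Bmax fitted by LIGAND. Shift is the fold of Bmax increase over control.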

[3] = molecular target: T1, Adenosine receptor A1 (Homo sapiens); test: Allosteric enhancer activity at recombinant human A1 adenosine receptor expressed in CHO cells assessed as change in forskolin-induced cAMP production at 0.01 uM after 6 mins by radioimmunoassay; type: functional, cell-based
Outline: (§2)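 hA1CHO cells (about 8000 fmol/mg protein) thawed from low-passage stocks, grown in Ham's F-12 with 10% FBS and G-418, then plated 48 h. Test compound at 0.01, 0.1, 1 or 10 µM with CPA (0.05–0.1 nM) for 6 min at 36 °C. Stopped with HCl (final 50 mM). cAMP in acidified extracts measured by radioimmunoassay. Reference enhancer run in each experiment. Four experiments per concentration.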

[4] = molecular target: T1, Adenosine receptor A1 (Homo sapiens); test: Binding affinity to recombinant human A1 adenosine receptor allosteric site expressed in CHO cells assessed as [3H]CCPA Bmax shift at 10 uM after 90 mins relative to control; type: cell-based
Outline: as §1, with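 “[3H]CCPA” for “[3H]DPCPX”, “membranes. Membranes pretreated with adenosine deaminase 3 UI/mL for 30 min at 37 °C. Run” for “membranes, run”, “R-PIA.” for “DPCPX. KD and”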

[5] = molecular target: T1, Adenosine receptor A1 (Homo sapiens); test: Allosteric enhancer activity at recombinant human A1 adenosine receptor expressed in CHO cells assessed as change in forskolin-induced cAMP production at 1 uM after 6 mins by radioimmunoassay; type: functional, cell-based; outline: as §2
[6] = molecular target: Adenosine receptor A2a (Homo sapiens) (UniProt P29274); test: Displacement of [3H]ZM241385 from recombinant human A2A adenosine receptor expressed in CHO cells at 10 uM after 60 mins by scintillation counting; type: cell-based
Outline: (§3)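 Membranes from hA2ACHO cells incubated with 1 nM [3H]ZM 241385 in 50 mM Tris–HCl, 10 mM MgCl2, pH 7.4 at 4 °C for 60 min. Compound added from a 100-fold DMSO stock, 1% DMSO final, also in controls. Separated by GF/B filtration and counted by scintillation. Result given as % of control specific binding.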

[7] = molecular target: T1, Adenosine receptor A1 (Homo sapiens); test: Allosteric enhancer activity at recombinant human A1 adenosine receptor expressed in CHO cells assessed as change in forskolin-induced cAMP production at 10 uM after 6 mins by radioimmunoassay; type: functional, cell-based; outline: as §2
[8] = molecular target: T2, Adenosine receptor A3 (Homo sapiens) (UniProt P0DMS8); test: Displacement of [3H]MRE3008F20 from recombinant human A3 adenosine receptor expressed in CHO cells at 10 uM after 120 mins by scintillation counting; type: cell-based
T2 sequence (whole entry): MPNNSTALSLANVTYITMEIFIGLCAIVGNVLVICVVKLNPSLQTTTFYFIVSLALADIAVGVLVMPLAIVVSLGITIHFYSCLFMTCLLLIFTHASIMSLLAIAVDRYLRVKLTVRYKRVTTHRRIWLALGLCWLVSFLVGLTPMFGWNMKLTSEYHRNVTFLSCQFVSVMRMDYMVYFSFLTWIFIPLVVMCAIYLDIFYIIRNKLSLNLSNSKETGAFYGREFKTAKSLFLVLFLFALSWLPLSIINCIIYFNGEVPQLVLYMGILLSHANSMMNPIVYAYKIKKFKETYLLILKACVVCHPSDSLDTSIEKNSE
Outline: as §3, with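 “from hA3CHO” for “from hA2ACHO”, “with 2” for “with 1”, “nM [3H]MRE 3008F20” for “nM [3H]ZM 241385”, “MgCl2, 1 mM EDTA,” for “MgCl2,”, “for 120” for “for 60”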

[9] = molecular target: T1, Adenosine receptor A1 (Homo sapiens); test: Displacement of [3H]DPCPX from recombinant human A1 adenosine receptor expressed in CHO cells at 10 uM after 120 mins by scintillation counting; type: cell-based
Outline: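 Membranes from hA1CHO cells incubated with 1 nM [3H]DPCPX in 50 mM Tris–HCl pH 7.4 at 25 °C for 120 min. Compound added from a 100-fold DMSO stock, so 1% DMSO final, also present in controls. Bound ligand separated on GF/B filters and counted by scintillation. Result given as % of control specific binding.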

[10] = molecular target: T1, Adenosine receptor A1 (Homo sapiens); test: Allosteric enhancer activity at recombinant human A1 adenosine receptor expressed in CHO cells assessed as change in forskolin-induced cAMP production at 0.1 uM after 6 mins by radioimmunoassay; type: functional, cell-based; outline: as §2

Adenosine receptor A2a (Homo sapiens), sequence (P29274 whole entry): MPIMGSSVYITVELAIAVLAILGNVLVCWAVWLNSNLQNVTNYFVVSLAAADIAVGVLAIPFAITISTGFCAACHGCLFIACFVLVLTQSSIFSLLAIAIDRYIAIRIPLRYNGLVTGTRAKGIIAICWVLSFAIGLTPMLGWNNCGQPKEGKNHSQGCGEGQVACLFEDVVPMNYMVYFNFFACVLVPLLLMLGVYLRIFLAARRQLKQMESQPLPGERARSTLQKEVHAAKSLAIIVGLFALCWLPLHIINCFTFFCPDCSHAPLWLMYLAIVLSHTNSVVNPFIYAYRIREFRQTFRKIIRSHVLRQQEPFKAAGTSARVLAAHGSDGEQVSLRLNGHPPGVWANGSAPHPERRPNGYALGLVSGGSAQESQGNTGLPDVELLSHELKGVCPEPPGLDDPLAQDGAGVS

Row | fold change (FC) [1] | fold change (FC) [2] | Activity [3] | fold change (FC) [4] | Activity [5] | inhibition [6] | Activity [7] | inhibition [8] | inhibition [9] | Activity [10] | SMILES
1 | 3.7 | 1 | -2.2% | 4.5 | -43% | 1% | -82% | 0% | 0% | 4.2% | Nc1scc(CN2CCN(Cc3ccc(Cl)cc3)CC2)c1C(=O)c1ccc(Cl)cc1
2 | 3.3 | 1 | 0% | 3.9 | -24% | 0% | -61% | 6% | 0% | -2.3% | Nc1scc(CN2CCC(c3ccc(Cl)cc3)CC2)c1C(=O)c1ccc(Cl)cc1
3 | 1.4 | 0.9 | -2.1% | 1.2 | -5.2% | 1% | -18% | 0% | 2% | 2% | Nc1scc(CN2CCN(c3ccccc3Cl)CC2)c1C(=O)c1ccc(Cl)cc1
4 | 3.7 | 1 | 2% | 4.4 | -54% | 0% | -74% | 0% | 0% | -11% | Nc1scc(CN2CCN(c3ccc(Cl)cc3Cl)CC2)c1C(=O)c1ccc(Cl)cc1
5 | 3.4 | 1 | -12% | 4.4 | -27% | 0% | -47% | 0% | 0% | -11% | Nc1scc(CN2CCN(c3ccc(C(F)(F)F)cc3)CC2)c1C(=O)c1cccc(C(F)(F)F)c1
6 | 2.9 | 0.9 | 15% | 3.3 | -2.2% | 0% | -47% | 1% | 0% | 0% | Nc1scc(CN2CCN(c3c(Cl)cccc3Cl)CC2)c1C(=O)c1ccc(Cl)cc1
7 | 4.8 | 1 | 0% | 6.1 | -66% | 0% | -82% | 0% | 1% | -17% | Nc1scc(CN2CCN(c3ccc(F)cc3F)CC2)c1C(=O)c1ccc(Cl)cc1
8 | 1.2 | 0.9 | 2.1% | 1.1 | 1.3% | 0% | 4% | 0% | 0% | 1.3% | Nc1scc(CN2CCN(c3c(F)cccc3F)CC2)c1C(=O)c1cccc(C(F)(F)F)c1
9 | 4.2 | 1.1 | 6.1% | 5.2 | -39% | 0% | -70% | 0% | 0% | -6.2% | Nc1scc(CN2CCN(c3ccc(F)cc3Cl)CC2)c1C(=O)c1ccc(Cl)cc1
10 | 4.5 | 1 | -1% | 5.8 | -69% | 0% | -74% | 1% | 1% | -22% | Nc1scc(CN2CCN(c3cc(Cl)cc(Cl)c3)CC2)c1C(=O)c1ccc(Cl)cc1
11 | 3.5 | 1 | 1% | 4.2 | -57% | 1% | -77% | 0% | 2% | 3.2% | Nc1scc(CN2CCN(c3cccc(Cl)c3Cl)CC2)c1C(=O)c1ccc(Cl)cc1
12 | 1.2 | 0.9 | 2.9% | 1.1 | 3.7% | 0% | -25% | 0% | 0% | 13% | Nc1scc(CN2CCN(C3CCCCCC3)CC2)c1C(=O)c1ccc(Cl)cc1
13 | 3.8 | 1 | 3.1% | 4.7 | -59% | 0% | -80% | 2% | 1% | -13% | Nc1scc(CN2CCN(c3cc(F)ccc3F)CC2)c1C(=O)c1ccc(Cl)cc1
14 | 5.5 | 1.1 | 4.2% | 7 | -60% | 0% | -78% | 0% | 0% | -21% | Nc1scc(CN2CCN(c3ccc(F)c(Cl)c3)CC2)c1C(=O)c1ccc(Cl)cc1
15 | 5 | 1.1 | -12% | 6.3 | -65% | 1% | -80% | 4% | 1% | -23% | Nc1scc(CN2CCN(c3c(F)cccc3F)CC2)c1C(=O)c1ccc(Cl)cc1
16 | 1.7 | 1 | -8% | 1.3 | -31% | 0% | -57% | – | 0% | -3.4% | Cc1sc(N)c(C(=O)c2cccc(C(F)(F)F)c2)c1C

Row | SMILES | fold change (FC) [1] | fold change (FC) [2] | Activity [3] | fold change (FC) [4] | Activity [5] | inhibition [6] | Activity [7] | inhibition [8] | inhibition [9] | Activity [10]
17 | Nc1scc(CN2CCN(C(=O)Cc3ccc(Cl)cc3)CC2)c1C(=O)c1ccc(Cl)cc1 | 1.5 | 0.9 | 2.1% | 1.5 | -8.1% | 0% | -42% | 0% | 1% | 0%
